Experimental data: ChEMBL document CHEMBL1152611, “Indene-based frameworks targeting the 5-HT6 serotonin receptor: ring constraint in indenylsulfonamides using cyclic amines and structurally abbreviated counterparts” (Bioorg Med Chem, 2009)

How the values were obtained:
[1] = molecular target: T1, 5-hydroxytryptamine receptor 6 (Homo sapiens, UniProt P50406); assay: Displacement of [3H]LSD from human 5HT6 receptor expressed in HEK293 cells at 100 nM; format: cell-based
[2] = molecular target: T1, 5-hydroxytryptamine receptor 6; assay: Antagonist activity at 5HT6 receptor; format: functional
[3] = molecular target: T1, 5-hydroxytryptamine receptor 6; assay: Binding affinity to 5HT6 receptor
[4] = molecular target: T1, 5-hydroxytryptamine receptor 6; assay: Antagonist activity at human 5HT6 receptor expressed in HEK293 cells assessed as inhibition of 5-HT-stimulated cAMP accumulation by HTRF assay relative to untreated control; format: functional, cell-based
In short: (§1)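 HEK-293F cells stably expressing human 5-HT6, serum-starved overnight, 20,000 cells/well in Ham's F12 with 1 mM IBMX and 20 µM pargyline. Compound or DMSO vehicle (final DMSO ≤2%) added for 30 min at 37 °C, with 5-HT present in antagonist mode. HTRF cAMP detection with cryptate and XL-665, 1 h at room temperature, read at 665/620 nm.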

[5] = molecular target: T2, 5-hydroxytryptamine receptor 1A (Homo sapiens, UniProt P08908); assay: Inhibition of human 5HT1A receptor
T2 sequence (P08908 whole entry): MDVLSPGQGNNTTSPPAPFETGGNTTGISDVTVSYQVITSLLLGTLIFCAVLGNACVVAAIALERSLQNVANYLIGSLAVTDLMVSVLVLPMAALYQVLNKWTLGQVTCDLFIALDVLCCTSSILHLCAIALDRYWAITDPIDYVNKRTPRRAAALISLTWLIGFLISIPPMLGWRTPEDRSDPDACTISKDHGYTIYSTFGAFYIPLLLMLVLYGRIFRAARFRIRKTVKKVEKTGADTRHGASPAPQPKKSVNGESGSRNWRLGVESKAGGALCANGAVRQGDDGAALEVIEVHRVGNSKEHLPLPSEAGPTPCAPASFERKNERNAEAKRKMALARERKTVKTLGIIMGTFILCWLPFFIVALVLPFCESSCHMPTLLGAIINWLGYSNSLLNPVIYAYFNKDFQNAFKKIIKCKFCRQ

[6] = molecular target: T1, 5-hydroxytryptamine receptor 6; assay: Displacement of [3H]LSD from human 5HT6 receptor expressed in HEK293 cells; format: cell-based
In short: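 Commercial HEK-293 membranes with human 5-HT6 diluted 1:40 in 50 mM Tris-HCl, 10 mM MgCl2, 0.5 mM EDTA, pH 7.4. Incubated with 2.7 nM [3H]-LSD and 22.9 µg protein for 60 min at 37 °C, then filtered on PEI-treated glass fibre. Nonspecific binding defined with 100 µM serotonin. Triplicate points; IC50 from a regression line, converted to Ki by Cheng-Prusoff.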

[7] = molecular target: T3, Alpha-2A adrenergic receptor (Homo sapiens, UniProt P08913); assay: Inhibition of human alpha-2a adrenergic receptor
T3 sequence (P08913 whole entry): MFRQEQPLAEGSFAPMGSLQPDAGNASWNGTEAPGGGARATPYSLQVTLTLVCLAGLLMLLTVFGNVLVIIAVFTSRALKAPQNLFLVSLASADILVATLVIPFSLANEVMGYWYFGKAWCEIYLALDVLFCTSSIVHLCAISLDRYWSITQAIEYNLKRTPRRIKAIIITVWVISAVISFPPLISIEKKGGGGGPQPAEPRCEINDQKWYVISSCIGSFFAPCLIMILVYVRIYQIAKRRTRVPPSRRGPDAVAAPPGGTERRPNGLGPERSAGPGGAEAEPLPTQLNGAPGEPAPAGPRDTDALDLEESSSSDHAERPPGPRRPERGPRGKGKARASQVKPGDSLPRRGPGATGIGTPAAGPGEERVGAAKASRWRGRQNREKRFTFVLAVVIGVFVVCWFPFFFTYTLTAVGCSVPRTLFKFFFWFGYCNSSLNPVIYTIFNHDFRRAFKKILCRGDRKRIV

[8] = molecular target: T4, 5-hydroxytryptamine receptor 2C (Homo sapiens, UniProt P28335); assay: Inhibition of human 5HT2C receptor
T4 sequence (P28335 whole entry): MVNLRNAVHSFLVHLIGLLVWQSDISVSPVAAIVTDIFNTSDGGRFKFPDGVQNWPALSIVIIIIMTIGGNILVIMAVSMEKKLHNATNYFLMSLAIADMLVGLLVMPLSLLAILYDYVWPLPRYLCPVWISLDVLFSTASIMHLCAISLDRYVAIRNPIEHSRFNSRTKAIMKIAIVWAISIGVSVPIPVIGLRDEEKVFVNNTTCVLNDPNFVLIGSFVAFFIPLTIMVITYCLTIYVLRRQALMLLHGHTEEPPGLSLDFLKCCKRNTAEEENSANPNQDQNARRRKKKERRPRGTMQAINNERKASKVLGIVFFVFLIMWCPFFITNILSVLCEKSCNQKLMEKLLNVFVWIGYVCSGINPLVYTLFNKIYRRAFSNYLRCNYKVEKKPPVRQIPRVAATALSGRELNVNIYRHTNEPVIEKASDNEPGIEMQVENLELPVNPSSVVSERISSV

[9] = molecular target: Sodium-dependent serotonin transporter (Homo sapiens, UniProt P31645); assay: Inhibition of human SERT
[10] = molecular target: T5, Adrenergic receptor alpha-1 (Rattus norvegicus, UniProt P15823+P23944+P43140); assay: Inhibition of rat alpha1 adrenergic receptor
T5 sequence (P15823 whole entry): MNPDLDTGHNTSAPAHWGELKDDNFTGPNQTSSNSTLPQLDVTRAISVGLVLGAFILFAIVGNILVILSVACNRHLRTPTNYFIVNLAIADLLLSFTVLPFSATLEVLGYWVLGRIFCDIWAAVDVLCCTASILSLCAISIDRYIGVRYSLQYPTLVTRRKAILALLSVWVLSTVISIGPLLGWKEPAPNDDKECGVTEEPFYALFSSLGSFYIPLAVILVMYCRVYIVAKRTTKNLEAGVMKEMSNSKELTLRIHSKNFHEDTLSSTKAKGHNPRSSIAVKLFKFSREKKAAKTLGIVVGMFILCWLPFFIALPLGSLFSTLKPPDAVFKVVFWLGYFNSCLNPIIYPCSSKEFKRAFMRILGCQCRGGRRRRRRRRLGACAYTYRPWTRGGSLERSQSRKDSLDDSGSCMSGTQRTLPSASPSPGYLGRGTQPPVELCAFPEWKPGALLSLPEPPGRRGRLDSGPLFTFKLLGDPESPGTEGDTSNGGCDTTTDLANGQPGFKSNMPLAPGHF
T5 sequence (P23944 whole entry): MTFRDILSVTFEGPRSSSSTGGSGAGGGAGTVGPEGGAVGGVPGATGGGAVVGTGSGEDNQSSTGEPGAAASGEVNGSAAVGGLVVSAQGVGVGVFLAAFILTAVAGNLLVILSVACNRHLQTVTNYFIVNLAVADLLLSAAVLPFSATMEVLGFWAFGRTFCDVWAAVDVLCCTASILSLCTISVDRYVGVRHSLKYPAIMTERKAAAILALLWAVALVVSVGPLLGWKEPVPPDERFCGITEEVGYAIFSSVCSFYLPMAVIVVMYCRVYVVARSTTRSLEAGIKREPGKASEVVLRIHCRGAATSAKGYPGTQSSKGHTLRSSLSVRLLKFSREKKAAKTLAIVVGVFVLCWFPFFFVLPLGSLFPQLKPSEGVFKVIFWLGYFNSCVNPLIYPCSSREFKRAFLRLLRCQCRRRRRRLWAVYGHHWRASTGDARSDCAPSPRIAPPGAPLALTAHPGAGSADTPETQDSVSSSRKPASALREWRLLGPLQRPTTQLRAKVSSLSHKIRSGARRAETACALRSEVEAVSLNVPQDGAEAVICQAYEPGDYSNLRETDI
T5 sequence (P43140 whole entry): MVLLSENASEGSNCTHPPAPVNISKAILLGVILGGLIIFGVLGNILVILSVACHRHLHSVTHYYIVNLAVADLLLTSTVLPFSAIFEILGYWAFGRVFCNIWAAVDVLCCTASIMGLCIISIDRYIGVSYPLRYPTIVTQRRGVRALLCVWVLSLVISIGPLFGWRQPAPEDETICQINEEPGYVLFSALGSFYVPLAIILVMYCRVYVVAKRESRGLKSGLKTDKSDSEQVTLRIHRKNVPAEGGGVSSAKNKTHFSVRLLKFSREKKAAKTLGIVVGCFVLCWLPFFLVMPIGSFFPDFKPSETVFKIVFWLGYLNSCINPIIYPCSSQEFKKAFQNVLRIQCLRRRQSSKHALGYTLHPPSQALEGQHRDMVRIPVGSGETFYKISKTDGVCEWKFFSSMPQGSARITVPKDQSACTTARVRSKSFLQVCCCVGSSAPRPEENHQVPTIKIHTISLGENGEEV

[11] = molecular target: T1, 5-hydroxytryptamine receptor 6; assay: Agonist activity at human 5HT6 receptor expressed in HEK293 cells assessed as stimulation of cAMP accumulation by HTRF assay relative to control; format: functional, cell-based; in short: as §1
[12] = molecular target: T1, 5-hydroxytryptamine receptor 6; assay: Antagonist activity at human 5HT6 receptor expressed in HEK293 cells assessed as inhibition of 5-HT-stimulated cAMP accumulation by HTRF assay; format: functional, cell-based; in short: as §1
[13] = molecular target: T1, 5-hydroxytryptamine receptor 6; assay: Agonist activity at 5HT6 receptor; format: functional
In short: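 HEK-293F cells stably expressing human 5-HT6, kept overnight in serum-free medium, then 20,000 cells/well in Ham's F12 with 1 mM IBMX and pargyline. Compound (DMSO at most 2% final) added for 30 min at 37 °C without 5-HT. cAMP measured by HTRF (cryptate plus XL-665), 1 h at room temperature, 665/620 nm ratio read.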

T1 sequence (P50406 whole entry): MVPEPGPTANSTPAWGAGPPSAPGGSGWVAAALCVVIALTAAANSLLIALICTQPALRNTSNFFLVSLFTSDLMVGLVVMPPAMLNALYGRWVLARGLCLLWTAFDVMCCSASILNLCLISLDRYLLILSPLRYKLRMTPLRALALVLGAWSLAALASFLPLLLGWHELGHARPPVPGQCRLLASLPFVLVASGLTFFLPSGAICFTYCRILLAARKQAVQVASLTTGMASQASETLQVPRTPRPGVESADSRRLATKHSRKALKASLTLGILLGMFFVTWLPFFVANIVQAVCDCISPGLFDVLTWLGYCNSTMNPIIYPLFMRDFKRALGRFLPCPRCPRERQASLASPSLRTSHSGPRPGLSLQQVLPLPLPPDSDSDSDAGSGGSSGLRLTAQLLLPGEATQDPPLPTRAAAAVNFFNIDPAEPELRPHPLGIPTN
Sequence of Sodium-dependent serotonin transporter (P31645 whole entry): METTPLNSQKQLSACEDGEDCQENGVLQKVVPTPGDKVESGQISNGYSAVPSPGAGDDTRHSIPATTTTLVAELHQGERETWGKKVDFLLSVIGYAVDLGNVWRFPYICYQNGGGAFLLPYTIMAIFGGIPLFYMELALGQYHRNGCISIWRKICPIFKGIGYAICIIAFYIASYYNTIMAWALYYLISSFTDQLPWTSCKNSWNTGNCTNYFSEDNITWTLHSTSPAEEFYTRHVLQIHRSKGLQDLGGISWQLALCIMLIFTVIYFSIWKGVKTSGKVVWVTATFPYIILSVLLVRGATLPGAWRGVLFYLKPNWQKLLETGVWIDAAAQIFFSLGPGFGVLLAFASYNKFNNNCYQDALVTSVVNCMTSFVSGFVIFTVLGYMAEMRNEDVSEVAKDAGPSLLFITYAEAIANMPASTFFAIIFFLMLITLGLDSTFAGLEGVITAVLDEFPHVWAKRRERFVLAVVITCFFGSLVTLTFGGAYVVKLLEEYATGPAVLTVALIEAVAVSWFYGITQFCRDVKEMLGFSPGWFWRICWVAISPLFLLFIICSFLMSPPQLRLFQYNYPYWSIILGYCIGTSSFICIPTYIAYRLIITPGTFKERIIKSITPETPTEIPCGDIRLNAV

| inhibition [1] [%] | IC50 [2] [nM] | Imax [4] [%] | IC50 [5] [nM] | Ki [6] [nM] | IC50 [7] [nM] | Structure (SMILES) | Ki [3] [nM] | also measured |
| --- | --- | --- | --- | --- | --- | --- | --- | --- |
| 86 | – | 28 | > 10000 | 18 | 1210 | CC1=C(C2CCCN(C)C2)c2cc(NS(=O)(=O)c3c(Cl)nc4sccn34)ccc2C1 (stereo unspecified) | – | – |
| 84 | – | 10 | > 10000 | 64 | > 1000 | COc1cc2c(cc1NS(=O)(=O)c1c(Cl)nc3sccn13)C(C)=C(C)C2 | – | IC50 [8]: > 1000 nM; IC50 [9]: > 10000 nM; IC50 [10]: > 10000 nM; Emax [11]: 49% |
| 22 | – | – | – | – | – | CC1=C(C2CCCN(C)C2)c2cc(NS(=O)(=O)c3sc4ccc(Cl)cc4c3C)ccc2C1 (stereo unspecified) | – | – |

Further lines, the compound ahead of its results:

| Structure (SMILES) | inhibition [1] [%] | IC50 [2] [nM] | Imax [4] [%] | IC50 [5] [nM] | Ki [6] [nM] | IC50 [7] [nM] | Ki [3] [nM] | also measured |
| --- | --- | --- | --- | --- | --- | --- | --- | --- |
| Cc1c(S(=O)(=O)Nc2ccc3c(c2)C([C@H]2CCN(C)C2)=CC3)sc2ccc(Cl)cc12 | 57 | – | – | – | – | – | – | – |
| O=S(=O)(Nc1ccc2[nH]cc(C[C@@H]3CCCN3)c2c1)c1ccc(C(F)(F)F)cc1 | – | 21.6 | – | – | – | – | 10 | – |
| CN(C)Cc1cn(S(=O)(=O)c2ccccc2)c2ccccc12 | – | 880 | – | – | – | – | 3 | – |
| CC1=CC(C)(C)c2ccc(NS(=O)(=O)c3c(Cl)nc4sccn34)cc21 | 75 | – | 92 | > 10000 | 80 | > 10000 | – | IC50 [8]: > 10000 nM; IC50 [9]: > 10000 nM; IC50 [12]: 2400 nM |
| Cc1cn(S(=O)(=O)c2ccc(N)cc2)c2ccccc12 | – | 320 | – | – | – | – | – | – |
| O=S(=O)(Nc1ccc2[nH]cc(C[C@H]3CCCN3)c2c1)c1ccc(C(F)(F)F)cc1 | – | – | – | – | – | – | 0.4 | EC50 [13]: 4.5 nM |
